The subject of this test is Human immunodeficiency virus 1. Description: Antiviral activity against HIV1 in human MT4 cells assessed as prevention of virus-induced cytopathogenicity. The class given is functional, organism-based. A digest of the protocol:
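MT-4 cells, 1 × 10⁴ per well, with serial compound dilutions from a 100 mM DMSO stock. Infected with HIV-1 at 100 CCID50. Four-day incubation at 37 °C, then viable cells measured by MTT. Read-out is inhibition of virus-induced cytopathogenicity, assessed at non-cytotoxic concentrations.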
(Cytopathic effects are the visible damage that an infection or toxin causes in cultured cells.)

Active and inactive are the calls of the source. The calls are words filed in the database; no cut-off is given here.

In the case of `N#C/C(=C\N1CCNC1=S)C(=O)c1ccccc1`, the outcome was inactive. For `COC(=O)/C(=C\N1CCNC1=S)C(C)=O`, the result was inactive. In the case of `N#C/C(=C\N1CCNC1=S)C(N)=O`, the outcome was inactive. For `CC(C)(C)C(=O)/C(C#N)=C/N1CCNC1=S`, the outcome was inactive. With `CCOC(=O)/C(=C/N1CCNC1=S)C(=O)c1ccccc1`, the result was inactive.

Take `COC(=O)/C(C#N)=C/N1CCNC1=S`: the result was inactive. Take `CC(=O)/C(=C/N1CCNC1=S)C(=O)c1ccccc1`: the result was inactive.
